# A selection: hits, their analogues and other compounds. The true share with any hit is near 3%.
# SENP8 block-1: human SENP8 protease inhibitors, primary screen, biochemical, fluorescence, Nedd8 protein substrate, uHTS | inhibition, % at 20 µM | 360,000 compounds, 0.64% hits | recombinant SENP8; in the data active = inhibition mostly above about 40%, no sharp cut-off; inactive = mostly below about 27%
# Target sequence (Q96LD8 whole entry, looked up): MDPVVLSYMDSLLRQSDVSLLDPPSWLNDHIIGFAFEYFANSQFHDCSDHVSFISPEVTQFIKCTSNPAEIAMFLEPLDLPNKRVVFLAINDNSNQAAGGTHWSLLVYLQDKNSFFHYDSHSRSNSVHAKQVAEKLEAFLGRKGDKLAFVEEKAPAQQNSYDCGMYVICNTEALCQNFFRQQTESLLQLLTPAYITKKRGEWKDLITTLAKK
# Apaf-1 inh: inhibitors of human Apaf-1 apoptosome, primary screen, biochemical, DEVD-Rh110 fluorescence, uHTS; inhibition, % at 20 µM; Apoptotic protease-activating factor 1 (Homo sapiens), O14727; AID 489030, 2010; reconstituted apoptosome caspase-3 activity; 330,000 compounds, 0.71% hits; active = inhibition of at least 40% at 20 µM;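 also: plate controls were DMSO wells for no effect and DEVD-CHO caspase inhibitor wells for full effect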
#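 Material: reconstituted apoptosome with Apaf-1, cytochrome c, caspase-9, procaspase-3, dATP. Technique: Rh110 fluorescence intensity. Buffer or medium: pH 7.5 Hepes buffer with CHAPS, BSA, DTT. Times: 30 min plus 50 min, RT.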
# UBC13 polyUb: UBC13 polyubiquitin chain formation inhibitors, primary screen, biochemical, TR-FRET, uHTS; inhibition, % at 20 µM; 330,000 compounds, 0.47% hits; in the data active = inhibition above about 45%, passing the limit was not always enough
# SENP6 inh: SENP6 protease inhibitors, primary screen, biochemical, luminescence, uHTS; Sentrin-specific protease 6 (Homo sapiens), Q9GZR1; Recombinant SENP6 catalytic domain, aminoluciferin luminescence; inhibition, % at 10 µM; 330,000 compounds, 1.8% hits;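 active = inhibition above about 50% at the single tested dose, limit read from the data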;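 also: plate controls were DMSO wells with enzyme for no effect and DMSO wells lacking enzyme for full effect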
# Target sequence (Q9GZR1 628-1112 limits assumed): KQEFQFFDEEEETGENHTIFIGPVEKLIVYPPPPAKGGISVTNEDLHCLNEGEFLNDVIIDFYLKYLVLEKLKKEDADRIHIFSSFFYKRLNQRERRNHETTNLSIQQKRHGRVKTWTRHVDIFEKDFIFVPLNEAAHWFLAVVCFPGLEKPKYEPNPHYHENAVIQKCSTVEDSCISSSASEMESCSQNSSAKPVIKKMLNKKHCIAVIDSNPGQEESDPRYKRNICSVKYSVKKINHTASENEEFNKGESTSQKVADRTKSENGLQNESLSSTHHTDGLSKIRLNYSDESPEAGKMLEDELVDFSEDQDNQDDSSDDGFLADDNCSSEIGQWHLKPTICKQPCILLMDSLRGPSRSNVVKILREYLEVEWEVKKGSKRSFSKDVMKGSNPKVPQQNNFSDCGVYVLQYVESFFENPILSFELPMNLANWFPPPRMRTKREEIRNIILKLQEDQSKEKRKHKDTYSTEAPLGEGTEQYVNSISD
# SENP7 inh: SENP7 protease inhibitors, primary screen, biochemical, luminescence, uHTS. inhibition, % at 5 µM. 330,000 compounds, 1.5% hits. recombinant SENP7, Z-RLRGG-aminoluciferin luminescence, 40 min. Sentrin-specific protease 7 (Homo sapiens), Q9BQF6. AID 434973, 2010;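 active = inhibition above about 50% at the single test dose, limit read from the data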;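 also: plate controls were DMSO with enzyme for no effect and no enzyme buffer wells for full effect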
# SENP8 block-2: SENP8 protease inhibitors, primary screen, biochemical, luminescence; inhibition, % at 10 µM; 330,000 compounds, 1.2% hits; purified SENP8, Z-RLRGG-aminoluciferin cleavage; AID 2540, 2010; Sentrin-specific protease 8 (Homo sapiens), Q96LD8; in the data active = inhibition above about 50%
# SENP8 conf: SENP8 protease inhibitors, retest, confirmation, biochemical, luminescence, single concentration; shares compounds with SENP7 inh; Recombinant SENP8, Z-RLRGG-aminoluciferin luminescence, 60 min; inhibition, % at 12.5 µM; 6,200 compounds, 40% hits; AID 488912, 2010;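 active = mean inhibition across replicates above about 50%, limit read from the data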
# SENP6 confirm: SENP6 protease inhibitors, confirmation, biochemical, luminescence, single concentration | shares compounds with SENP7 inh | recombinant SENP6, Z-RLRGG-aminoluciferin luminescence | inhibition, % at 12.5 µM | 6,200 compounds, 58% hits | AID 488915, 2010
# SENP7 confirm: SENP7 protease inhibitors, retest, confirmation, biochemical, luminescence, single concentration; shares compounds with SENP7 inh; inhibition, % at 12.5 µM; 6,200 compounds, 69% hits; recombinant SENP7, Z-RLRGG-aminoluciferin luminescence, 40 min; AID 488917, 2010
# Casp3 select: caspase-3 protease inhibitors, confirmation, selectivity assay for SENP inhibitor project, biochemical, single concentration. shares compounds with SENP7 inh. purified caspase-3, Z-DEVD-aminoluciferin luminescence, 60 min. inhibition, % at 12.5 µM. 6,200 compounds, 60% hits;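 active = mean inhibition above about 50%, limit read from the data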;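 also: plate controls were enzyme with DMSO for no effect and wells without caspase-3 for full effect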
# Luc interf: counter-screen for SENP inhibitors: luminescence interference; shares compounds with SENP7 inh; Pre-incubated SENP8/Z-RLRGG-aminoluciferin, luciferase luminescence interference; inhibition, % at 12.5 µM; 6,200 compounds, 39% hits; AID 488919;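 active = mean inhibition above about 50% when retested at one dose, limit read from the data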;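 also: plate controls were DMSO wells with completed reaction for no effect and substrate without enzyme for full effect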
# The depositor's hits bear a star; i = inactive; u = inconclusive; x = no result given.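 The calls were made as follows, unless noted: active = mean inhibition above about 50% in the one-dose retest (limit read from the data); inactive = the rest.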
SMILES,SENP8 block-1,Apaf-1 inh,UBC13 polyUb,SENP6 inh,SENP7 inh,SENP8 block-2,SENP8 conf,SENP6 confirm,SENP7 confirm,Casp3 select,Luc interf
COc1cc(/C=C/c2ccc3cccc(O)c3n2)ccc1O,-281.8,21.8,-25.2,80.0*,51.1*,59.7*,71.4*,74.6*,91.9*,42.6,81.8*
Oc1ccc(N=Nc2n[nH]c(-c3ccccc3)n2)cc1,19.7,1.7,-118.0,94.2*,98.3*,96.1*,97.8*,98.5*,102.3*,97.8*,97.5*
Cc1ccc(C(=O)Cc2ccccc2)cc1,11.9,x,x,x,x,x,x,x,x,x,x
CC(C)(C)NC(=O)CSc1ncccc1-c1nc2ccccc2[nH]1,-278.5,-15.1,3.6,-16.2,4.6,3.7,x,x,x,x,x
CSc1ccc(-c2cc3c(c4c2ccn4C)C2CCC3O2)cc1 (centres undefined),-348.9,x,x,x,x,x,x,x,x,x,x
Cc1cccc2cc(-c3nc4ccc(C(=O)O)cc4[nH]3)c(=O)oc12,-282.4,7.0,-5.0,88.2*,85.7*,85.8*,93.5*,94.2*,100.2*,98.4*,56.4*
NC(=O)C1CC(=O)N(c2ccc(OCc3ccc(Cl)cc3)cc2)C1 (centres undefined),19.4,10.0,u,-20.3,-11.5,-19.5,x,x,x,x,x
Cc1ccc(Cc2c(-c3cccc(Cl)c3)nc3c(C)cc(Br)cn23)cc1,4.7,x,x,x,x,x,x,x,x,x,x
O=C(O)c1cccc(N/N=C/c2ccc(OC(F)(F)F)cc2)c1,11.7,2.5,-8.9,98.8*,34.1,97.5*,-6.1,100.1*,102.7*,94.1*,98.8*
COc1ccc(-c2nc3c(C)cc(Br)cn3c2Cc2ccc(C)cc2)cc1OC,-42.1,x,x,x,x,x,x,x,x,x,x
COc1ccc(/C=N/N2C(=O)c3ccccc3C2=O)cc1,7.2,-6.6,-2.0,87.6*,86.8*,79.4*,3.0,73.7*,69.6*,85.1*,24.6
CCc1noc(C)c1C(=O)Nc1nc2ccc(S(C)(=O)=O)cc2s1,-261.9,5.0,4.9,40.6,24.6,4.2,x,x,x,x,x
CCCC1NC(=O)c2cc3ccccc3cc2-n2c1nc1cc(F)ccc1c2=O (centres undefined),8.7,x,x,x,x,x,x,x,x,x,x
Cc1nn(C)c(C)c1NC(=O)c1ccc(Cl)cc1,8.1,7.1,-0.7,-22.0,2.2,-6.7,x,x,x,x,x
Cc1ccc(C(=O)Nc2ccc(C(=O)N3CCCCC3)cc2)o1,3.1,-3.3,-3.3,66.0*,78.0*,48.1,58.5*,59.6*,88.8*,89.2*,68.5*
O=C(/C=C/c1ccc(O)cc1)c1ccccc1,-42.6,3.5,-12.1,1.4,93.4*,94.6*,14.7,99.3*,102.7*,91.6*,98.5*
Cc1ccc(SCCC(=O)Nc2ccccc2C(=O)NC(C)C)cc1,-27.8,-0.1,-7.5,-6.1,-11.5,-13.2,x,x,x,x,x
CN(C)Cc1ccccc1-c1cccc2nccn12,i,x,x,x,x,x,x,x,x,x,x
Cc1cccc(/C=C\c2nc3ccccc3c(=O)[nH]2)c1,-80.1,1.1,5.0,88.8*,98.7*,79.8*,54.9*,49.2,54.4*,74.5*,10.2
Cc1cc(C(=O)COC(=O)c2cccn2C)c(C)n1Cc1ccco1,4.0,6.8,3.5,66.9*,66.9*,63.5*,80.9*,80.4*,94.1*,68.4*,-2.7
O=C(NC(=S)Nc1cccnc1Cl)c1ccc(Cl)cc1,-4.8,14.0,-3.0,66.8*,46.4,45.5,25.3,23.0,45.9,48.0,53.3*
Nc1ccc(-c2nc3ccc(N)cc3s2)cc1,-431.9,0.5,16.5,95.1*,95.1*,85.8*,91.6*,92.4*,99.1*,93.2*,90.5*
Oc1c(-c2cc(-c3ccco3)[nH]n2)ccc2ccccc12,-11.1,11.7,u,44.1,54.6*,55.1*,2.7,69.3*,85.7*,17.4,4.7
CC(=O)c1ccc(NC(=O)/C(Cl)=C/c2ccccc2)cc1,5.9,-7.9,2.0,66.5*,85.1*,44.7,12.9,19.3,22.8,20.2,8.3
CCCCN1CC2([N+](=O)[O-])C=CC(=O)C([N+](=O)[O-])(C1)C2CC(=O)c1ccccc1 (centres undefined),7.9,16.3,-42.0,87.5*,-1.3,-7.7,3.8,-1.4,1.8,4.4,2.9
SMILES,SENP8 block-1,Apaf-1 inh,UBC13 polyUb,SENP6 inh,SENP7 inh,SENP8 block-2,SENP8 conf,SENP6 confirm,SENP7 confirm,Casp3 select,Luc interf
O=C(/C=C/c1ccccc1O)c1ccc(Cl)cc1,11.0,9.7,8.8,67.1*,-4.3,39.9,48.3,55.2*,7.8,11.8,56.2*
O=Cc1ccc(OCc2ccc3c(c2)OCO3)cc1,32.4,0.3,7.5,77.5*,70.6*,61.9*,73.1*,73.1*,91.8*,80.9*,83.0*
COc1ccc(-c2nc3c(Cl)cc(C(F)(F)F)cn3c2Cc2ccc(C)cc2)cc1OC,-372.6,x,x,x,x,x,x,x,x,x,x
Cc1cccc(-c2nc3cc([N+](=O)[O-])ccc3o2)c1,15.9,-33.1,-6.4,20.9,81.9*,25.9,15.1,31.9,71.6*,75.3*,33.6
c1ccc(-c2ccc(-c3nc(-c4ccncc4)no3)cc2)cc1,-8.9,-16.4,3.4,90.9*,22.9,82.9*,41.6,37.3,27.4,71.7*,6.1
COCCN1C[C@@H](CO)O[C@@H](n2cnc3c(NCc4ccco4)ncnc32)C1,-16.1,x,x,x,x,x,x,x,x,x,x
Nc1ncnc2c1ncn2[C@@H]1O[C@H](C(=O)NCC2CCN(Cc3ccccc3)CC2)[C@@H](O)[C@H]1O,10.8,x,x,x,x,x,x,x,x,x,x
CC(=O)Nc1nc2ccc(-c3nc4ccccc4o3)cc2s1,-495.1,3.3,4.2,-2.2,64.3*,24.1,20.4,16.4,19.9,11.7,-2.6
Cc1ccc(C)c(NC(=O)c2ccccn2)c1,13.6,-7.7,0.1,15.7,18.9,1.9,x,x,x,x,x
CC(C)C(=O)N1CCC1(C)C(=O)Nc1ccc(-n2cccc2)cc1 (centres undefined),-4.8,x,x,x,x,x,x,x,x,x,x
